The values that follow come from PMC7818638 (ACS Omega, 2021).

In one data set the test system is HepG2. Put plainly: Antiproliferative. The settings on record: Homo sapiens, HepG2, read-out: HepG2 IC50 ± SD. The class given is cell-based. An outline of the steps: (§1)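 Test compounds are screened by MTT assay against human hepatoblastoma HepG2 cells and murine BALB/3T3 fibroblasts, with doxorubicin as the reference drug. Dose–response curves are plotted from the results. IC50 is taken as the concentration needed to kill half the cell population. Values are the mean of three independent experiments.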

Data set [1] concerns BALB/3T3 (murine fibroblast). As to the kind of experiment: Cytotoxicity toward normal cell line BALB/3T3, MTT assay. The class given is cell-based. The settings on record: for toxicity on the normal cell line (BALAB/3T3): statement in words; for IC50: Mus musculus, BALB/3T3, read-out: BALAB/3T3 IC50 ± SD. Summed up:
as §1
Background: Tetrazolium assays rely on reduction of a dye to a coloured formazan, in cell work by metabolically active cells.

In brackets after ≈: the same amount, converted by molar mass.

Regarding `Cc1c(-c2cc(-c3ccccc3)c(C#N)c(N)n2)nnn1-c1ccc(Br)cc1` [Compound 3, 2-Amino-6-(1-(4-bromophenyl)-5-methyl-1H-1,2,3-triazol-4-yl)-4-phenylnicotinonitrile], the IC50 with HepG2 worked out at 17.2 ± 0.83 µg/mL (≈ 40 µM).
`Cc1c(-c2cc(-c3cn(-c4ccccc4)nc3-c3nnn(-c4ccc(Br)cc4)c3C)c(C#N)c(N)n2)nnn1-c1ccc(Br)cc1` [Compound 6, 2-Amino-6-(1-(4-bromophenyl)-5-methyl-1H-1,2,3-triazol-4-yl)-4-(3-(1-(4-bromophenyl)-5-methyl-1H-1,2,3-triazol-4-yl)-1-phenyl-1H-pyrazol-4-yl)nicotinonitrile]: the IC50 with HepG2 amounted to 0.64 ± 0.14 µg/mL (≈ 0.873 µM). Also, the “toxicity on the normal cell line (BALAB/3T3)” value in data set [1] is “no toxicity”.
Take `Cc1c(-c2cc(-c3cn(-c4ccccc4)nc3-c3nnn(-c4cccc([N+](=O)[O-])c4)c3C)c(C#N)c(N)n2)nnn1-c1ccc(Br)cc1` [Compound 7, 2-Amino-6-(1-(4-bromophenyl)-5-methyl-1H-1,2,3-triazol-4-yl)-4-(3-(5-methyl-1-(3-nitrophenyl)-1H-1,2,3-triazol-4-yl)-1-phenyl-1H-pyrazol-4-yl)nicotinonitrile]: the IC50 with HepG2 turned out to be 1.08 ± 0.94 µg/mL (≈ 1.54 µM). The “toxicity on the normal cell line (BALAB/3T3)” value in data set [1] was “no toxicity”.
Take `COc1cc(-c2cc(-c3nnn(-c4ccc(Br)cc4)c3C)nc(N)c2C#N)ccc1O` [Compound 8, 2-Amino-6-(1-(4-bromophenyl)-5-methyl-1H-1,2,3-triazol-4-yl)-4-(4-hydroxy-3-methoxyphenyl)nicotinonitrile]: the IC50 in the data set on HepG2 came to 9.65 ± 0.37 µg/mL (≈ 20.2 µM).
As for `Cc1c(-c2cc(-c3ccco3)c(C#N)c(N)n2)nnn1-c1ccc(Br)cc1` [Compound 9, 2-Amino-6-(1-(4-bromophenyl)-5-methyl-1H-1,2,3-triazol-4-yl)-4-(furan-2-yl)nicotinonitrile], the IC50 in the data set on HepG2 is 11.15 ± 0.01 µg/mL (≈ 26.5 µM).
As for `CCOC(=O)c1c(-c2ccccc2)cc(-c2nnn(-c3ccc(Br)cc3)c2C)nc1N` [Compound 10, Ethyl 2-Amino-6-(1-(4-bromophenyl)-5-methyl-1H-1,2,3-triazol-4-yl)-4-phenylnicotinate], the IC50 is 23.2 ± 0.45 µg/mL (≈ 48.6 µM) in the data set on HepG2 and 76.72 ± 0.24 µg/mL (≈ 160 µM) in data set [1].
In the case of `CCOC(=O)c1c(-c2ccc(OC)cc2)cc(-c2nnn(-c3ccc(Br)cc3)c2C)nc1N` [Compound 11, Ethyl 2-Amino-6-(1-(4-bromophenyl)-5-methyl-1H-1,2,3-triazol-4-yl)-4-(4-methoxyphenyl)nicotinate], in the data set with HepG2, the IC50 was 16.7 ± 0.83 µg/mL (≈ 32.8 µM).
On to `CCOC(=O)c1c(-c2cn(-c3ccccc3)nc2-c2nnn(-c3ccc(Br)cc3)c2C)cc(-c2nnn(-c3ccc(Br)cc3)c2C)nc1N` [Compound 13, Ethyl 2-Amino-6-(1-(4-bromophenyl)-5-methyl-1H-1,2,3-triazol-4-yl)-4-(3-(1-(4-bromophenyl)-5-methyl-1H-1,2,3-triazol-4-yl)-1-phenyl-1H-pyrazol-4-yl)nicotinate], for which the IC50 was determined as 6.24 ± 0.71 µg/mL (≈ 8 µM) with HepG2 and 61.24 ± 0.21 µg/mL (≈ 78.5 µM) in data set [1].
As to `CCOC(=O)c1c(-c2cn(-c3ccccc3)nc2-c2nnn(-c3cccc([N+](=O)[O-])c3)c2C)cc(-c2nnn(-c3ccc(Br)cc3)c2C)nc1N` [Compound 14, Ethyl 2-Amino-6-(1-(4-bromophenyl)-5-methyl-1H-1,2,3-triazol-4-yl)-4-(3-(5-methyl-1-(3-nitrophenyl)-1H-1,2,3-triazol-4-yl)-1-phenyl-1H-pyrazol-4-yl)nicotinate], in the data set with HepG2, the IC50 turned out to be 9.54 ± 0.05 µg/mL (≈ 12.8 µM).
Take `CCOC(=O)c1c(-c2ccc(O)c(OC)c2)cc(-c2nnn(-c3ccc(Br)cc3)c2C)nc1N` [Compound 15, Ethyl 2-Amino-6-(1-(4-bromophenyl)-5-methyl-1H-1,2,3-triazol-4-yl)-4-(4-hydroxy-3-methoxyphenyl)nicotinate]: the values for the IC50 (with HepG2; in data set [1]) were 11.3 ± 0.95 µg/mL (≈ 21.6 µM) and 18.3 ± 1.81 µg/mL (≈ 35 µM), respectively.
For `CCOC(=O)c1c(-c2ccco2)cc(-c2nnn(-c3ccc(Br)cc3)c2C)nc1N` [Compound 16, Ethyl 2-Amino-6-(1-(4-bromophenyl)-5-methyl-1H-1,2,3-triazol-4-yl)-4-(furan-2-yl)nicotinate], the IC50 in the data set on HepG2 is 13.24 ± 0.12 µg/mL (≈ 28.3 µM).
As for `COc1cccc2c1C(=O)c1c(O)c3c(c(O)c1C2=O)C[C@@](O)(C(=O)CO)C[C@@H]3O[C@H]1C[C@H](N)[C@H](O)[C@H](C)O1` [doxorubicin, reference compound], in the data set on HepG2, the IC50 was 3.56 ± 0.46 µg/mL (≈ 6.55 µM).
